We go through 2 compounds from paper PMC10259527 (International Journal of Nanomedicine, 2023).

A word on the AUC(0-inf): it is the area under the concentration-time curve extrapolated to infinity. High values mean high exposure, low ones low exposure. Broadly, the AUC(0-t) is exposure summed from dosing to a finite time, without extrapolation to infinity. A lower AUC(0-t) goes with low exposure. As a reminder, the Cmax is the highest concentration seen after dosing. In general, Tmax refers to the time at which the peak concentration occurs. One may read the Vd as the apparent volume that relates the amount in the body to the concentration in plasma or blood. High values mean extensive tissue distribution, low ones confinement near the circulation. In general, clearance refers to the volume of plasma or blood freed of the substance per unit of time. What is called half-life is how long it takes for the measured level to halve. For orientation: bioavailability means the share of a dose that reaches the circulation, judged against a reference dose that is usually intravenous. Low readings indicate poor availability, high ones good availability. As usually defined, the CC50 is the concentration that lowers cell viability or growth by half. Read a high CC50 as lower toxicity to the cells.

A short description of series [1]: In vivo toxicity in the hepatic AE mouse model. Also on record: species or system C57BL/6J mice. As to conditions: oral 100 mg/kg once daily for 30 days; for Histopathology of liver parenchyma surrounding the metacestodes: H&E. In a few lines:
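Female C57BL/6J mice were infected by portal-vein protoscolex injection. At 3 months, after ultrasound-confirmed metacestode growth, mice (n = 8/group) got oral gavage at 100 mg/kg daily for 30 days, dosed with 0.5% CMC suspensions or CMC alone. Sham-operated uninfected mice got portal saline. Afterwards, retro-orbital blood was drawn under isoflurane. Plasma (2000 g, 15 min, 4°C; stored −20°C) was assayed for ALT/AST on an automatic biochemical analyzer.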

Series [2] is described as follows: Biodistribution by ex vivo fluorescence imaging of major organs. To be noted: Cy5.5-labeled, single oral 25 mg/kg, mice. It is filed as in vivo, BALB/c nude mice. In a few lines: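 Female BALB/c nude mice, acclimated 1 week and fasted 12 h overnight with water, got one oral dose of 25 mg/kg (by parent mass). Cy5.5-labeled nanoparticles were given in PBS; Cy5.5-labeled free compound as an H2O/DMSO (40:1) suspension. Four mice per group were killed at 2, 4, 6, 8 and 24 h. Heart, liver, lungs, spleen and kidneys were PBS-washed and imaged ex vivo for fluorescence. Liver intensity was quantified (n = 4, mean ± SEM).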

Series [3] can be described thus: In vivo pharmacokinetic study. As to conditions: BALB/c, mouse, plasma. On the set-up: species or system BALB/c mice. In a few lines: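 BALB/c mice (5–6 weeks, 20 ± 2 g; n = 6 per time point, 3 male + 3 female) got one IV dose (5 mg/kg) or oral gavage (100 mg/kg). Free compound was given in 5% DMSO/10% solutol HS-15/85% (20% hydroxypropyl-β-cyclodextrin in saline). Tail-vein blood was taken at 0.08–48 h and plasma separated at 2000 g, 15 min. Concentrations were measured by LC–MS/MS; parameters came from non-compartmental analysis.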

Another series is described as follows: Cytotoxicity assay. In kind it is cell-based. To be noted: human, HepG2 cells. Summed up:
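HepG2 cells were seeded at 5×10^3/well. Treatment ran 48 h at 37°C, 5% CO2: free compound at 10–50 μM, nanoparticle form at 10–100 μM. Controls got vehicle only (0.1% v/v DMSO or deionized water). Viability was read by CCK-8 and normalized to vehicle controls, mean ± SEM.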

Regarding `CCCSc1ccc2nc(NC(=O)OC)[nH]c2c1` [albendazole, reference compound], the “Histopathology of liver parenchyma surrounding the metacestodes” value in series [1] was “inflammatory infiltrate, fibroplastic proliferation, and hepatocellular necrosis”.

For `CCCNCC(O)Cn1c2ccc(Cl)cc2c2cc(Cl)ccc21` (centres unmarked) [Compound H1402, 1-(3,6-dichloro-9H-carbazol-9-yl)-3-(propylamino)propan-2-ol], in series [1], the “Histopathology of liver parenchyma surrounding the metacestodes” value was “inflammatory infiltrate, fibroplastic proliferation, and hepatocellular necrosis”. Besides, the “Liver transaminases (mean ALT and AST values)” value in series [1] (compared to shamed individuals) was “various degrees of increase”. The “Decrease of fluorescence intensity in the liver from 8 h to 24 h” value in series [2] was found to be 49.9%. In addition, in series [3] (both, iv, 5 mg/kg), the AUC(0-inf) worked out at 7.6 µM·h, the AUC(0-t) was determined as 7.5 µM·h, the concentration peaked (Cmax) at 2.6 µM and the Tmax is 0.083 h. Also, in series [3] (both, iv, 5 mg/kg), the Vd came out at 19 L/kg, the clearance was 32 mL/min/kg and the half-life is 420 min. This compound returned a bioavailability in series [3] (both, oral, 100 mg/kg) of 69.8%. In series [3] (both, po, 100 mg/kg), the AUC(0-inf) was 128 µM·h, the AUC(0-t) stood at 104 µM·h, the Cmax came to 4.4 µM and the Tmax was determined as 6 h. The compound also had a half-life in series [3] (both, po, 100 mg/kg) of 1050 min. This compound gave a half-life in series [3] (female, po, 100 mg/kg) of 1480 min. This compound also showed a half-life in series [3] (male, po, 100 mg/kg) of 624 min. Besides, half-maximal cytotoxicity in “Cytotoxicity assay” (CC50 at 48 h) was put at 14.9 µM.
